Experimental data published in ChEMBL document CHEMBL1949620, “Cyclolinopeptide derivatives modify methotrexate-induced suppression of the humoral immune response in mice” (Eur J Med Chem, 2011).
Calls of active or inactive are those of the source. No cut-off for these calls is given here. Peptide text beside a SMILES is read from it.

Assays:
Format in all cases: functional, cell-based
Splenocyte [1] = experiment: Immunoregulatory activity against methotrexate-induced decrease of humoral immune response in SRBC primed BALB/c mouse splenocytes assessed as increase of antibody forming cells at 1 ug/ml after 4 days
In short: (§1)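 Female BALB/c mice, 12 weeks old, primed i.p. with 0.2 ml of 1% SRBC. Splenocytes taken 4 days later and cultured at 5×10⁶/ml in RPMI 1640 with 10% FCS, glutamine, pyruvate, 2-mercaptoethanol and antibiotics, plus 0.05 ml of 0.005% SRBC. Peptides (in Cremophor/ethanol, diluted in RPMI) added at culture start; MTX (0.25, 0.5 or 1.0 mM) added at 24 h. After 4 days, AFC counted by agar-gel local haemolysis; Student's t-test.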

Splenocyte [2] = experiment: Immunostimulatory activity in SRBC primed BALB/c mouse splenocytes assessed as humoral immune response by measuring increase of antibody forming cells at 1 ug/ml after 4 days
In short: (§2)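 Splenocytes from female BALB/c mice (12 weeks old) primed i.p. with 0.2 ml of 1% SRBC and harvested after 4 days. Cells cultured at 5×10⁶/ml in RPMI 1640 with 10% FCS and supplements, with 0.05 ml of 0.005% SRBC antigen. Peptide (Cremophor/ethanol stock diluted in RPMI) added at initiation, no MTX. Antibody-forming cells counted by local haemolysis in agar after 4 days; Student's t-test.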

Splenocyte [3] = experiment: Immunostimulatory activity in SRBC primed BALB/c mouse splenocytes assessed as humoral immune response by measuring increase of antibody forming cells after 4 days; in short: as §2
Splenocyte [4] = experiment: Immunoregulatory activity against methotrexate-induced decrease of humoral immune response in SRBC primed BALB/c mouse splenocytes assessed as increase of antibody forming cells at 10 ug/ml after 4 days; in short: as §1
Splenocyte [5] = experiment: Immunoregulatory activity against methotrexate-induced decrease of humoral immune response in SRBC primed BALB/c mouse splenocytes assessed as increase of antibody forming cells at 0.1 ug/ml after 4 days; in short: as §1
Splenocyte [6] = experiment: Immunostimulatory activity in SRBC primed BALB/c mouse splenocytes assessed as humoral immune response by measuring inhibition of antibody forming cells at 10 ug/ml after 4 days; in short: as §2
Splenocyte [7] = experiment: Immunostimulatory activity in SRBC primed BALB/c mouse splenocytes assessed as humoral immune response by measuring increase of antibody forming cells at 0.25 to 1 mM after 4 days; conditions: 1 to 10 ug/ml, in the assay text read “at 1 to 10 ug/ml” for “at 0.25 to 1 mM”; in short: as §1
Splenocyte [8] = experiment: Immunoregulatory activity against methotrexate-induced decrease of humoral immune response in SRBC primed BALB/c mouse splenocytes assessed as increase of antibody forming cells at […] after 4 days; in short: as §1

| Molecule | inhibition (Splenocyte [1]) | increase of antibody forming cells (Splenocyte [4]) | inhibition (Splenocyte [6]) | Activity (Splenocyte [7]) | also measured |
| --- | --- | --- | --- | --- | --- |
| CC[C@H](C)[C@@H]1NC(=O)[C@H](CC(C)C)NC(=O)[C@H](Cc2ccccc2)NC(=O)[C@H](Cc2ccccc2)NC(=O)[C@@H]2CCCN2C(=O)[C@@H]2CCCN2C(=O)[C@H](C(C)C)NC(=O)[C@H](CC(C)C)NC(=O)[C@H]([C@@H](C)CC)NC1=O (cyclo(FFLIILVPP)) | Active | Active | Active | – | Activity (Splenocyte [2]): inactive; Activity (Splenocyte [3]): Dose-dependent effect; inhibition (Splenocyte [5]): Active |
| H-LVPPFFLII-OH | – | Active | – | inactive | – |
| CC[C@H](C)[C@@H]1NC(=O)[C@H](CC(C)C)NC(=O)[C@@H](Cc2ccccc2)N2CCN(C(=O)[C@@H]3CCCN3C(=O)[C@@H]3CCCN3C(=O)[C@H](C(C)C)NC(=O)[C@H](CC(C)C)NC(=O)[C@H]([C@@H](C)CC)NC1=O)[C@H](Cc1ccccc1)C2=O | Active | Active | – | – | – |
| CC[C@H](C)[C@H](NC(=O)[C@@H](NC(=O)[C@H](CC(C)C)NC(=O)[C@@H](Cc1ccccc1)N1CCN(C(=O)[C@@H]2CCCN2C(=O)[C@@H]2CCCN2C(=O)[C@@H](NC(=O)[C@@H](N)CC(C)C)C(C)C)[C@H](Cc2ccccc2)C1=O)[C@@H](C)CC)C(=O)O | – | Active | – | Active | – |
| CC[C@H](C)[C@H](NC(=O)[C@@H](NC(=O)[C@H](CC(C)C)NC(=O)[C@H](Cc1ccccc1)N1CCN(C(=O)[C@@H]2CCCN2C(=O)[C@@H]2CCCN2C(=O)[C@@H](NC(=O)[C@@H](N)CC(C)C)C(C)C)[C@@H](Cc2ccccc2)C1=O)[C@@H](C)CC)C(=O)O | – | – | – | inactive | inhibition (Splenocyte [8]): Active |
| CC[C@H](C)[C@@H]1NC(=O)[C@H](CC(C)C)NC(=O)[C@H](Cc2ccccc2)N2CCN(C(=O)[C@@H]3CCCN3C(=O)[C@@H]3CCCN3C(=O)[C@H](C(C)C)NC(=O)[C@H](CC(C)C)NC(=O)[C@H]([C@@H](C)CC)NC1=O)[C@@H](Cc1ccccc1)C2=O | – | Active | Active | – | – |
